Structures are written as SMILES.

A word on the logD: it is lipophilicity at a set pH, counting ionised and neutral species. A word on the bioavailability: it is the share of a dose that reaches the circulation, judged against a reference dose that is usually intravenous. In general, IC50 refers to the concentration at which inhibition is half-maximal. For orientation: half-life means the time needed for the level to fall by half in the phase considered. For orientation: clearance means the volume of plasma or blood freed of the substance per unit of time. In general, AUC refers to the area under the concentration-time curve, a measure of exposure.

The test system of one data set is Mus musculus. Put plainly: Reduction in triglyceride excursion in mouse at 10 mg/kg, po measured at 18 hrs by lipid tolerance test. Format: functional. Details: scale not given: the % may be the effect or the level left. The gist of the method: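 Mouse lipid tolerance test. Oral dose of 10 mg/kg as a suspension in 0.5% methylcellulose; triglyceride reduction read at 18 h.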

A short description of data set [1]: Lipophilicity, log D of the compound by HPLC analysis. Type of data set: physicochemical.
A short description of data set [2]: Bioavailability in Sprague-Dawley rat at 1 mg/kg, iv. The note with it: in vivo. Type of data set: ADME, organism-based. The gist of the method:
(§1)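 Sprague–Dawley rats; intravenous dose of 1 mg/kg given as a solution in EtOH/PEG400/water (10:50:40).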

Data set [3] addresses T1, Diacylglycerol O-acyltransferase 1 (Homo sapiens, UniProt O75907).
T1 sequence (O75907 whole entry): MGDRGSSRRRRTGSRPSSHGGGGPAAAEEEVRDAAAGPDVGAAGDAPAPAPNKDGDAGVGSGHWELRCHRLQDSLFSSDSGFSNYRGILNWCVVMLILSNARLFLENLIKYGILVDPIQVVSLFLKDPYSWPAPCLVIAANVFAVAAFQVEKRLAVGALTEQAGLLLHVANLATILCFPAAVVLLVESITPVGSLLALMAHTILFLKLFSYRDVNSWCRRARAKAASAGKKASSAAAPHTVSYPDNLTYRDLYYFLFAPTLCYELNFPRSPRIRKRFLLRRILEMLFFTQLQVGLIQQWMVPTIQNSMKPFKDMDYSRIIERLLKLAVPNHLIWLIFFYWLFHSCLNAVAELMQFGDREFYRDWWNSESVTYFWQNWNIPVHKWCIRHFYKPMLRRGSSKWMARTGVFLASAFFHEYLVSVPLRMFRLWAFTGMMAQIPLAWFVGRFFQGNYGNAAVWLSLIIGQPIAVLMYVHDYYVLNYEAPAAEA
In words: Inhibition of human DGAT1.

The target in data set [4] is T2, Diacylglycerol O-acyltransferase 1 (Mus musculus, UniProt Q9Z2A7).
T2 sequence (Q9Z2A7 whole entry): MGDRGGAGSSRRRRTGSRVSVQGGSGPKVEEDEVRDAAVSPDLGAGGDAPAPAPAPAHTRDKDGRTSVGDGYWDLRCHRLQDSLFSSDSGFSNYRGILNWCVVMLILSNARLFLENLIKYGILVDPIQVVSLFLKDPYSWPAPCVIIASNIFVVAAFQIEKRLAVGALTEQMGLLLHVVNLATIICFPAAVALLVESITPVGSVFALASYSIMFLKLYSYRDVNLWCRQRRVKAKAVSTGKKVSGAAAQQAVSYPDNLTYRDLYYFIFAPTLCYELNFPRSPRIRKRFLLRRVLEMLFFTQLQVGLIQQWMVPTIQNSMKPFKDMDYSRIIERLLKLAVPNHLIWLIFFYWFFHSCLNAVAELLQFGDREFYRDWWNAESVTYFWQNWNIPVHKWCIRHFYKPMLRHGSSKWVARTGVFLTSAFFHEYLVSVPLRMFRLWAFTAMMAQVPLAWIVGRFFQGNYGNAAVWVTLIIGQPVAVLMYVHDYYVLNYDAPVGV
Put plainly: Inhibition of mouse DGAT1.

Data set [5] concerns Rattus norvegicus. Put plainly: Dose normalized AUC in Sprague-Dawley rat at 1 mg/kg, iv and 2 mg/kg, po. The note with it: in vivo. Type of data set: ADME, organism-based. The gist of the method:
(§2)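 Sprague–Dawley rats; 1 mg/kg iv and 2 mg/kg p.o., both as solutions in EtOH/PEG400/water (10:50:40). Plasma AUC measured for the parent and, where applicable, for the epimerized metabolite formed in vivo.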

The nature of data set [6]: Half life in Sprague-Dawley rat at 1 mg/kg, iv. Type of data set: ADME, organism-based. Details: dose 1 mg/kg, route intravenous. The note with it: in vivo. The gist of the method:
as §1

Data set [7] in a line: Clearance in Sprague-Dawley rat at 1 mg/kg, iv. The note with it: in vivo. Type of data set: ADME, organism-based. Details: dose 1 mg/kg, route intravenous. The gist of the method:
as §1

A short description of data set [8]: Volume of distribution at steady state in Sprague-Dawley rat at 1 mg/kg, iv. Type of data set: ADME, organism-based. Details: dose 1 mg/kg, route intravenous. The note with it: in vivo, read-out: Vdss. Put shortly:
as §1

The nature of data set [9]: AUC in Sprague-Dawley rat at 2 mg/kg, po. Type of data set: ADME, organism-based. On the set-up: dose 2 mg/kg, route oral. The note with it: plasma. The gist of the method:
as §2

Data set [10] deals with Rattus norvegicus. In words: AUC in Sprague-Dawley rat assessed as cis-4-(5-(5-fluoro-1H-benzo[d]imidazol-2-yl)-2,3'-bipyridin-6'-yloxy)cyclohexanecarboxylic acid at 2 mg/kg, po. Format: ADME, organism-based, Plasma. On the set-up: dose 2 mg/kg, route oral. To be noted: in vivo. Put shortly: as §2

Consider `O=C(O)[C@H]1CC[C@@H](Oc2ccc(-c3ccc(-c4nc5ccc(Cl)cc5[nH]4)cn3)cn2)CC1`, for which the Activity with Mus musculus was determined as 144%. Besides, the logD in [1] is 1.42. The same compound had a bioavailability in data set [2] of 19%. Also, the values for the IC50 in [3] and in [4] were 2.1 nM and 3.7 nM, respectively. This compound also had an AUC/dose with Rattus norvegicus [5] of 2.4 µM·h/mg/kg. In [6], this compound gave a half-life of 3.7 h. The clearance in data set [7] worked out at 3 mL/min/kg. For the same compound, the Vd in [8] was 0.34 L/kg.
Regarding `O=C(O)[C@H]1CC[C@H](Oc2ccc(-c3ccc(-c4nc5ccc(F)cc5[nH]4)cn3)cn2)CC1`, the bioavailability in data set [2] worked out at 24%. Moreover, the exposure (AUC) worked out at 4.47 µM·h in data set [9] and 0.48 µM·h with Rattus norvegicus [10]. The IC50 worked out at 2.5 nM in [3] and 8.1 nM in data set [4]. In data set [6], this compound had a half-life of 0.86 h. Further, the clearance in data set [7] stood at 4.2 mL/min/kg. In addition, in [8], the Vd was determined as 0.46 L/kg.

For the origin of these results see ChEMBL document CHEMBL2407079, “Potent DGAT1 Inhibitors in the Benzimidazole Class with a Pyridyl-oxy-cyclohexanecarboxylic Acid Moiety” (ACS Med Chem Lett, 2013).
